Assay results from publication PMC8161485 (ACS Central Science, 2021).

Legend:
P450BM3 variant V-H10 = target: T1, P450BM3 variant V-H10 (Priestia megaterium, UniProt P14779, A181T/A185V/A198V/A291V/E253G/F206C/F88A/H237Q/L354V/P143S/R256S/S227R/T176I/V79N); assay: Heme spin shift binding of MCL to P450 variant V-H10; set-up: species or system Bacillus megaterium
T1 sequence (P14779 1-1049 V79N/F88A/P143S/T176I/A181T/A185V/A198V/F206C/S227R/H237Q/E253G/R256S/A291V/L354V): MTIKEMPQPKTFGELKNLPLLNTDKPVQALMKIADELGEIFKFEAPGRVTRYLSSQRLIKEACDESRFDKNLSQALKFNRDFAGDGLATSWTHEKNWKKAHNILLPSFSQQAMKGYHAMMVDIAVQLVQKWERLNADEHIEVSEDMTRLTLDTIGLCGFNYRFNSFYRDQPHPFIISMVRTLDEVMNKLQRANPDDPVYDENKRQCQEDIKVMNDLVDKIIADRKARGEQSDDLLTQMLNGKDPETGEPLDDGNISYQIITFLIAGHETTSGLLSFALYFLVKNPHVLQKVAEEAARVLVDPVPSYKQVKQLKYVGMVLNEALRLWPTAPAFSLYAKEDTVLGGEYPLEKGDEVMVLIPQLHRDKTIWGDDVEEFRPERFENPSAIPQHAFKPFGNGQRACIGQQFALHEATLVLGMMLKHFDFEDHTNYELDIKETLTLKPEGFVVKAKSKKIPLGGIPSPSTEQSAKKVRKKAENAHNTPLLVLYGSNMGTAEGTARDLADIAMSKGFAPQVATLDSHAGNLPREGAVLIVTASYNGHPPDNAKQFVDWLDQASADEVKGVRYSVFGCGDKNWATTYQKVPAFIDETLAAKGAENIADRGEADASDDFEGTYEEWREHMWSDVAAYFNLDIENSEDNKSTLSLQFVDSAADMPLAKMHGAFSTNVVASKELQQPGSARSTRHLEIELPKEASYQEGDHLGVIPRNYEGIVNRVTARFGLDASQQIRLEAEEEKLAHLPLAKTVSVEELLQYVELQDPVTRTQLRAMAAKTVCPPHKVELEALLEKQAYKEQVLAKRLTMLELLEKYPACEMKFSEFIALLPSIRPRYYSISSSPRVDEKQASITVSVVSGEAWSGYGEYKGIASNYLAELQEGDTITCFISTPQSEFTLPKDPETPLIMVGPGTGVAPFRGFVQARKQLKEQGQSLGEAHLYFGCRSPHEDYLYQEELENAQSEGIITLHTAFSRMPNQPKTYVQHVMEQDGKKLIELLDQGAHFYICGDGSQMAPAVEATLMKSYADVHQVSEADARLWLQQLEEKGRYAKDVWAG
Outline: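 Purified P450 (3 μM) in 50 mM potassium phosphate, pH 8.0, titrated with test compound (5–2000 μM) from a 50 mM ethanol stock. A difference spectrum (350–500 nm) was taken at each step. Absorbance change at 390/420 nm (high/low spin) was plotted against concentration, with KD from a nonlinear 1:1 binding fit. At least triplicate, room temperature.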

[1] = system: primary AML specimens derived from patients with relapsed AML; assay: Activity against the four primary AML specimens; assay type: cell-based; conditions: Homo sapiens, read-out: LC50 across the four primary AML specimens

`C=C1C(=O)O[C@H]2[C@H]1CCC(C)=C1CC[C@@](C)(O)[C@@H]12` [MCL, micheliolide] gave a Kd (P450BM3 variant V-H10) of 590 ± 90 µM and a CC50 [1] of 19 to 22 µM.
